Bioassay records (PubChem BioAssay)
Rad51 HR inh: blocks human Rad51 in homologous recombination; Q06609; hRad51 DNA strand exchange, fluorescence dequenching; inhibition, % at 10 µM; actives 0.085% (n = 200,000);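 active means inhibition above 40% at the single screening dose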
Target sequence (Q06609 whole entry, looked up): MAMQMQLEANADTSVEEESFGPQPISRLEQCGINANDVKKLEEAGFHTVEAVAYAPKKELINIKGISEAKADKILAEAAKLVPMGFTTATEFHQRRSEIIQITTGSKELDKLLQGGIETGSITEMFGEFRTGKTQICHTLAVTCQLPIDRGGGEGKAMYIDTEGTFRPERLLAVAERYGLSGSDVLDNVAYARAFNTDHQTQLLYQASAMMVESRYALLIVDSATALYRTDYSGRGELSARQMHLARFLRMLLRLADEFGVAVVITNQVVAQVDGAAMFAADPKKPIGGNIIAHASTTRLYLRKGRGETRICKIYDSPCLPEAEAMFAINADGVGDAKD
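Test system – preformed human Rad51 ssDNA filaments · Reagent – Donor/quencher-labelled 47-bp dsDNA substrate · Incubation – 37 °C 15-min filament assembly, 30-min compound preincubation, 15-min exchange · Signal – FRET fluorescence dequenching, excitation 485 nm, emission 520 nm · Read-out – percent inhibition from fluorescence, normalised to plate control and blank means · Benchmarks – plate control and blank wells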
m-calpain inh: inhibitors of pig calpain II; inhibition, % at 16 µM; purified calpain II, fluorogenic peptide substrate, 30 min; actives 0.37% (n = 220,000);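 active means inhibition above about 50%, limit read from the data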
PMI activator: increases human mannose-6-phosphate isomerase activity. activation factor at 20 µM. AID 1214. P34949. actives 0.005% (n = 190,000). purified human PMI, coupled resazurin fluorescence, 20 min; active compounds read high; 1 = vehicle control, 0 substrate-free wells;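 active means activation factor of 2 or more at 20 µM, relative to plate controls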
Lmaj promast: inhibitors of Leishmania major promastigote growth. actives 9% (n = 200,000). Leishmania major promastigotes, resazurin fluorescence viability. inhibition, % at 10 µM; in the data active means inhibition above about 50%;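 further: promastigotes grown with compound for 44 hours at 28 °C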
WT yeast gro inh: growth inhibition of WT yeast, mitochondrial fusion screen; mitochondrial fusion phenotypic screen, WT strain; actives 2.1% (n = 190,000); inhibition, % at 10 µM; AID 1362; in the data active means inhibition above about 58%; tested in S. cerevisiae
PMI act hi M6P: increases human PMI activity with near-saturating mannose 6-phosphate | P34949 | coupled PMI enzyme assay, resazurin fluorescence, 20 min; active compounds read high; 1 = untreated enzyme, 0 = substrate-free blank | activation factor at 20 µM | actives 0.34% (n = 190,000);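 active means activation factor of 2 or more at 20 µM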
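Test system: human phosphomannose isomerase with PGI, G6PDH, diaphorase coupling enzymes; amount: 15 ng/mL PMI; incubation: enzyme reaction with compound 20 min at room temperature; technique: resorufin fluorescence (Ex 544/Em 590 nm) from resazurin via diaphorase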
Hits are given with their value; n = inactive; x = no result shown. Shown are actives, neighbours in structure and some others; about 9.8% of the full set was active somewhere.

SMILES	Rad51 HR inh	m-calpain inh	PMI activator	Lmaj promast	WT yeast gro inh	PMI act hi M6P
COc1ccc(C(=O)/C=C/Nc2ccc([N+](=O)[O-])cc2)cc1	n	n	n	n	n	n
COc1ccc(-c2cc(C(=O)N3CCN(c4ncccn4)CC3)c3ccccc3n2)c(OC)c1	n	n	n	n	59	n
CC1CN(S(=O)(=O)c2cccc(C(=O)NN3CCN(C)CC3)c2)CC(C)O1 (centres undefined)	n	n	n	n	n	n
O=C(c1ccc2ccccc2c1)N1CCN(c2ccc(O)cc2)CC1	n	n	n	90	n	n
CCN(CC)CCCC(C)NC(=O)c1cccc(S(=O)(=O)N2CCc3ccccc32)c1 (centres undefined)	n	n	n	n	n	n
NC(=O)C1CCN(CCC(=O)Nc2ccc(Br)cc2)CC1	n	n	n	n	n	n
CC(C)N(c1ccccc1)c1ccc(NC(=O)CCl)cc1	n	n	n	55.3	n	n
Cc1c(Cl)cccc1NC(=S)N1CCN(Cc2ccc3c(c2)OCO3)CC1	n	n	n	74	n	n
CC(C)(C)c1ccc(C(CC(=O)O)NC(=O)Cc2ccc(F)cc2)cc1 (centres undefined)	n	n	n	n	n	n
CCNC(=O)c1ccc(C2SCC(=O)N2CCc2ccccc2)cc1 (centres undefined)	x	n	n	n	n	n
O=C(Cc1ccccc1)N1CCC(c2nc(-c3ccc(F)cc3)no2)CC1	n	n	n	n	n	n
COC(=O)c1c(NC(=O)CN2CCC3(O)CCCCC3C2c2ccc(F)cc2)sc(C)c1C (centres undefined)	n	n	n	77	59	n
Cc1ccc(S(=O)(=O)CCc2nnc(NC(=O)c3ccccn3)s2)cc1	n	n	n	82	n	n
O=[N+]([O-])c1cc(C(F)(F)F)cc([N+](=O)[O-])c1N1CCN(S(=O)(=O)c2ccccc2)CC1	n	n	n	51.3	n	n
OCCN1CCN(c2ncnc3c2c(-c2ccccc2)cn3-c2ccc(F)cc2)CC1	n	n	n	n	n	n
Cc1nn(C2CCS(=O)(=O)C2)c(Cl)c1/C=C/C(=O)OCC(N)=O (centres undefined)	n	n	x	x	x	x
C=CCn1c(SCc2ccc(C#N)cc2)nnc1-c1cccc(OC)c1	n	n	n	84	n	n
O=C(Nc1ccc(/C=C/c2nc3ccccc3o2)cc1)c1ccc(F)cc1	n	n	n	n	n	n
Cc1ccc2[nH]c(CN3CCC(CO)(CC4CCCCO4)CC3)c(C)c2c1 (centres undefined)	x	n	n	n	n	n
O=C(c1ccc(Br)o1)N1CCN(c2ccc(F)cc2)CC1	n	n	n	n	n	n
O=C(OCC(=O)N1CCN(C(=O)c2ccco2)CC1)c1ccccc1	n	n	n	n	n	n
CCOc1ccccc1N=C1SC(CC(=O)Nc2ccc(OC)cc2OC)C(=O)N1CCC1=CCCCC1 (centres undefined)	n	n	n	80	n	n
O=C(c1ccc(Cl)c(F)c1F)N1CCOCC1	n	n	n	n	n	n
Cc1cccc(N2CCN(C(=O)C3CCN(S(=O)(=O)c4cccc5nsnc45)CC3)CC2C)c1 (centres undefined)	n	n	n	51	n	n
COc1ccccc1N1CCN(C(=O)c2ccc(CSc3ccccc3)cc2)CC1	n	n	n	n	61.4	n
SMILES	Rad51 HR inh	m-calpain inh	PMI activator	Lmaj promast	WT yeast gro inh	PMI act hi M6P
COc1ccc(NS(=O)(=O)c2cc(OCC(N)=O)c(C)cc2Cl)cc1	n	n	n	76	n	n
Cc1ccc2c(Cl)c(C(=O)Nc3cccnc3)sc2c1	x	n	n	n	n	n
Cc1ccc(S(=O)(=O)CC(=O)c2ccc([N+](=O)[O-])cc2)cc1	n	n	x	x	x	x
CC[n+]1c(/C=C/N(C)c2ccccc2)oc2ccc(Cl)cc21	n	n	n	100	n	n
CCOc1ccc(C(=O)Nc2c3c(nn2-c2ccc(F)cc2)CS(=O)C3)cc1 (centres undefined)	n	n	n	n	n	n
CCOC(=O)N1CCN(C(=O)c2ccccc2NC(=O)c2ccc(C(C)(C)C)cc2)CC1	n	n	n	73.7	n	n
CN(C)c1ccc(C(C#N)c2ccccc2)nn1 (centres undefined)	n	n	n	n	n	n
CSc1ccc(Cl)c(C(=O)NCCOc2cc(C)ccc2C(C)C)c1	n	n	n	n	61.8	n
Fc1ccc2[nH]c3c(c2c1)CN(C(=S)NCc1ccccc1)CC3	n	n	x	x	x	x
CCOC(=O)c1cc2c(=O)n3ccccc3nc2n(C(C)C)c1=NC(=O)c1c(-c2c(F)cccc2Cl)noc1C	n	n	n	99	n	n
Nc1ccccc1CNc1nc(NCCO)nc2c1ncn2CCN1CCOCC1	n	n	x	x	x	x
COCc1nc2ccccc2n1Cc1ccccc1	n	n	n	n	n	n
Cn1cnnc1-c1cccc(NC(=O)c2cc(F)c(F)cc2Cl)c1	n	n	n	n	n	n
COc1ccc(OC)c(S(=O)(=O)Nc2ccc(F)cc2)c1	n	n	n	n	n	n
O=C(Cn1cnc([N+](=O)[O-])n1)N/N=C/c1cccc2ccccc12	n	n	n	91	n	n
CC(C)C(NC(=O)c1ccc(C(C)(C)C)cc1)C(=O)NC1=NCCS1 (centres undefined)	n	n	n	n	62.9	n
O=C(c1ccc2c(c1)OCO2)C1CCCN(C2CCN(CCc3ccccc3)CC2)C1 (centres undefined)	n	n	n	98	n	n
CC(C)[C@H](NC(=O)c1ccco1)C(=O)OCC(=O)Nc1ccccc1OC(F)F	n	n	n	n	n	n
CCCS(=O)(=O)N1CCCC(C(=O)N2CCN(C(=O)OCC)CC2)C1 (centres undefined)	69.3	n	n	n	n	n
Fc1ccc(NC(=S)NC2CC3CCCC(C2)N3Cc2cccs2)cc1 (centres undefined)	n	n	x	94	n	x
Cc1c(C(=O)N/N=C/c2ccc(-c3ccccc3[N+](=O)[O-])o2)sc(N)c1C#N	n	n	n	71	n	n
CC1(C)Cc2ccccc2C(CSc2ccccc2C(=O)O)=N1	n	n	n	n	n	n
CC(C)(C)c1ccc(-c2csc(NC(=O)CN3C(=O)NC4(CCCCC4)C3=O)n2)cc1	n	n	n	99	n	n
C/C(Cn1nc([N+](=O)[O-])cc1C)=N\NC(=O)c1cccc(Br)c1	n	n	n	86	n	n
CC(C)[C@H](NC(=O)c1ccc(C(C)(C)C)cc1)C(=O)Nc1nnc(C2CC2)s1	n	n	n	83.5	n	n
CCn1ccnc1CN(C)Cc1cn(-c2ccc(C)cc2)nc1-c1cccc(C)c1	n	n	n	78	68	n
CCOC(=O)C1CCN(Cc2cnc(NC(=O)OC)s2)CC1	n	n	n	n	n	n
O=C(CCn1nnc2ccccc21)N1CCN(c2ccccc2)CC1	x	n	n	n	n	n
CSC(=S)N/N=C(\C)c1ccc(Br)cc1	n	n	n	n	67.7	n
